Data from publication PMC6466550 (ACS Medicinal Chemistry Letters, 2019).

System: FOPFlash reporter
Assay: Wnt reporter assay, FOPFlash negative control
Format: cell-based
Conditions: 293T cells, 50 mM LiCl, 24 h, luciferase
Method in brief: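 293T cells transfected with the FOPFlash plasmid, whose TCF/LEF binding sites are mutated. This plasmid served as a negative control for the TOPFlash reporter, which carries eight TCF/LEF binding-site repeats. Wnt signalling was activated with the GSK3beta inhibitor LiCl. Cells were exposed to increasing concentrations of test compound, and reporter activity was then measured.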

CCOC(=O)c1ccc(NS(=O)(=O)c2ccc(Br)cc2)cc1 [Compound 17]
Effect on activity of FOP reporter: failed to prevent
